ChEMBL document CHEMBL1121364, “Nucleoside conjugates as potential antitumor agents. 3. Synthesis and antitumor activity of 1-(beta-D-arabinofuranosyl)cytosine conjugates of corticosteroids” (1980)

What was measured:
[1] = system: L1210; assay: Antitumor activity in the mice with intraperitoneal implanted L1210 lymphoid leukemia at the dose of 18 and 27.7 mg/kg/day x 5 was determined as mean survival of treated group compared to untreated; 13/9; format: functional, Mus musculus
Outline: (§1)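 C3D2F1/J female mice (C3H/HeJ female × DBA/2J male), groups of six to eight, average weight 25 g. Inoculated ip with 1 × 10^6 L1210 ascites cells taken from DBA/2Ha donor mice bearing 3-5 day old tumors. Compounds were dissolved in 0.154 N NaOH, neutralized with 0.154 N HCl (final 0.9% NaCl), and given ip daily for 5 days from 24 h post-implant. Median survival T/C; ILS = (T/C − 1) × 100; 30-day survivors counted.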

[2] = system: L1210; assay: Antitumor activity in mice with intraperitoneal implanted L1210 lymphoid leukemia at the dose 9.2 and 13.2 mg/kg/day x 5 was determined as weight change (g/mouse) on 8th day; format: functional
Outline: (§2)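 C3D2F1/J female mice (C3H/HeJ × DBA/2J), groups of six to eight, average 25 g, inoculated ip with 1 × 10^6 L1210 ascites cells taken from DBA/2Ha donor mice carrying 3-5 day tumors. Compound dissolved in 0.154 N NaOH, then neutralized with 0.154 N HCl to give 0.9% NaCl. Given ip daily for 5 consecutive days starting 24 h after implantation. Body weight change per mouse recorded on day 8.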

[3] = system: L1210; assay: Antitumor activity in mice with intraperitoneal implanted L1210 lymphoid leukemia at the dose 18 and 27.7 mg/kg/day x 5 was determined as weight change (g/mouse) on 8th day; format: functional; outline: as §2
[4] = system: L1210; assay: Antitumor activity in the mice with intraperitoneal implanted L1210 lymphoid leukemia at the dose of 9.2 and 13.2 mg/kg/day x 5 was determined as mean survival of treated group compared to untreated; 15/11; format: functional, Mus musculus
[5] = system: L1210; assay: Antitumor activity in the mice with intraperitoneal implanted L1210 lymphoid leukemia at the dose 18 and 27.7 mg/kg/day x 5 was determined and number of animals survived on 30 th day were reported; 0/8; format: functional, Mus musculus
Outline: (§3)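 Female C3D2F1/J mice (C3H/HeJ × DBA/2J), groups of six to eight, average weight 25 g. Each mouse got 1 × 10^6 L1210 ascites cells ip, taken from DBA/2Ha donor mice bearing 3-5 day tumors. Compound was dissolved in 0.154 N NaOH and neutralized with 0.154 N HCl (final 0.9% NaCl). Dosed ip daily ×5, starting 24 h after implant. Recorded body weight change on day 8, survival range, median survival and 30-day survivors. ILS = (T/C − 1) × 100.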

[6] = system: L1210; assay: Antitumor activity in the mice with intraperitoneal implanted L1210 lymphoid leukemia at the dose 9.2 and 13.2 mg/kg/day x 5 was determined as percentage increase in the life span as compared with control tumor bearers; format: functional, Mus musculus; outline: as §1
[7] = system: L1210; assay: Antitumor activity in the mice with intraperitoneal implanted L1210 lymphoid leukemia at the dose 18 and 27.7 mg/kg/day x 5 was determined as Survival time in days; Range is 9-17 days; format: functional, Mus musculus; outline: as §3
[8] = system: L1210; assay: Antitumor activity in the mice with intraperitoneal implanted L1210 lymphoid leukemia at the dose 9.2 and 13.2 mg/kg/day x 5 was determined as Survival time in days; Range is 11-28 days; format: functional, Mus musculus; outline: as §1
[9] = system: L1210; assay: Antitumor activity in the mice with intraperitoneal implanted L1210 lymphoid leukemia at the dose 18 and 27.7 mg/kg/day x 5 was determined as percentage increase in the life span as compared with control tumor bearers; format: functional, Mus musculus; outline: as §3
[10] = system: L1210; assay: Antitumor activity in the mice with intraperitoneal implanted L1210 lymphoid leukemia at the dose 9.2 and 13.2 mg/kg/day x 5 was determined and number of animals survived on 30 th day were reported; 0/6; format: functional, Mus musculus; outline: as §1
[11] = system: L1210; assay: Antitumor activity in the mice with intraperitoneal implanted L1210 lymphoid leukemia at the dose of 5 mg/kg/day x 5 was determined as mean survival of treated group compared to untreated; 13.5/9; format: functional, Mus musculus; outline: as §1
[12] = system: L1210; assay: Antitumor activity in the mice with intraperitoneal implanted L1210 lymphoid leukemia at the dose of 18.2 mg/kg/day x 5 was determined as mean survival of treated group compared to untreated; 14.5/10; format: functional, Mus musculus; outline: as §1
[13] = system: L1210; assay: Antitumor activity in mice with intraperitoneal implanted L1210 lymphoid leukemia at the dose 9.2 mg/kg/day x 5 was determined as weight change (g/mouse) on 8th day; format: functional; outline: as §2
[14] = system: L1210; assay: Antitumor activity in mice with intraperitoneal implanted L1210 lymphoid leukemia at the dose 18.2 mg/kg/day x 5 was determined as weight change (g/mouse) on 8th day; format: functional; outline: as §2
[15] = system: L1210; assay: Antitumor activity in the mice with intraperitoneal implanted L1210 lymphoid leukemia at the dose of 9.2 mg/kg/day x 5 was determined as mean survival of treated group compared to untreated; 17/9; format: functional, Mus musculus
[16] = system: L1210; assay: Antitumor activity in mice with intraperitoneal implanted L1210 lymphoid leukemia at the dose 25 mg/kg/day x 5 was determined as weight change (g/mouse) on 8th day; format: functional; outline: as §2
[17] = system: L1210; assay: Antitumor activity in mice with intraperitoneal implanted L1210 lymphoid leukemia at the dose 5 mg/kg/day x 5 was determined as weight change (g/mouse) on 8th day; format: functional; outline: as §2
[18] = system: L1210; assay: Antitumor activity in the mice with intraperitoneal implanted L1210 lymphoid leukemia at the dose 9.2 mg/kg/day x 5 was determined as Survival time in days; Range is 14-42 days; format: functional, Mus musculus; outline: as §1
[19] = system: L1210; assay: Antitumor activity in the mice with intraperitoneal implanted L1210 lymphoid leukemia at the dose 18.2 mg/kg/day x 5 was determined and number of animals survived on 30 th day were reported; 0/8; format: functional, Mus musculus; outline: as §3
[20] = system: L1210; assay: Antitumor activity in the mice with intraperitoneal implanted L1210 lymphoid leukemia at the dose 25 mg/kg/day x 5 was determined and number of animals survived on 30 th day were reported; 0/8; format: functional, Mus musculus; outline: as §3
[21] = system: L1210; assay: Antitumor activity in the mice with intraperitoneal implanted L1210 lymphoid leukemia at the dose 25 mg/kg/day x 5 was determined as Survival time in days; Range is 9-16 days; format: functional, Mus musculus; outline: as §3
[22] = system: L1210; assay: Antitumor activity in the mice with intraperitoneal implanted L1210 lymphoid leukemia at the dose 5 mg/kg/day x 5 was determined as Survival time in days; Range is 9-22 days; format: functional, Mus musculus; outline: as §3
[23] = system: L1210; assay: Antitumor activity in the mice with intraperitoneal implanted L1210 lymphoid leukemia at the dose 5 mg/kg/day x 5 was determined and number of animals survived on 30 th day were reported; 0/7; format: functional, Mus musculus; outline: as §3
[24] = system: L1210; assay: Antitumor activity in the mice with intraperitoneal implanted L1210 lymphoid leukemia at the dose 5 mg/kg/day x 5 was determined as percentage increase in the life span as compared with control tumor bearers; format: functional; settings: Mus musculus, L1210, ip; outline: as §3
[25] = system: L1210; assay: Antitumor activity in the mice with intraperitoneal implanted L1210 lymphoid leukemia at the dose 9.2 mg/kg/day x 5 was determined as percentage increase in the life span as compared with control tumor bearers; format: functional; settings: Mus musculus, L1210, ip; outline: as §1
[26] = system: L1210; assay: Antitumor activity in the mice with intraperitoneal implanted L1210 lymphoid leukemia at the dose 18.2 mg/kg/day x 5 was determined as percentage increase in the life span as compared with control tumor bearers; format: functional; settings: Mus musculus, L1210, ip; outline: as §3
[27] = system: L1210; assay: Antitumor activity in the mice with intraperitoneal implanted L1210 lymphoid leukemia at the dose 18.2 mg/kg/day x 5 was determined as Survival time in days; Range is 10-19 days; format: functional, Mus musculus; outline: as §3
[28] = system: L1210; assay: Antitumor activity in the mice with intraperitoneal implanted L1210 lymphoid leukemia at the dose 9.2 mg/kg/day x 5 was determined and number of animals survived on 30 th day were reported; 1/7; format: functional, Mus musculus; outline: as §1
[29] = system: L1210; assay: Antitumor activity in the mice with intraperitoneal implanted L1210 lymphoid leukemia at the dose 25 mg/kg/day x 5 was determined as percentage increase in the life span as compared with control tumor bearers; format: functional; settings: Mus musculus, L1210, ip; outline: as §3

Work on `C[C@H]1C[C@@H]2[C@H]([C@@H](O)C[C@@]3(C)[C@H]2CC[C@]3(O)C(=O)CO)[C@@]2(C)C=CC(=O)C=C12.Nc1ccn([C@@H]2O[C@H](CO)[C@@H](O)[C@@H]2O)c(=O)n1` yielded a T/C [1] of 13, a Weight change [2] of -2.38 g mouse-1 and a Weight change [3] of -1.38 g mouse-1. It also gave a T/C [4] of 15, a Survivors [5] of 0 and an ILS [6] of 36%. For the same compound, the Survival time [7] was 9 days, the Survival time [8] was 11 days and the ILS [9] was 44%. The Survivors [10] was 0.

In the case of `Nc1ccn([C@@H]2O[C@H](CO)[C@@H](O)[C@@H]2O)c(=O)n1` [CYTARABINE], the T/C [11] is reported as 13.5, the T/C [12] is reported as 14.5 and the Weight change [13] is reported as -0.63 g mouse-1. It also gave a Weight change [14] of -3.64 g mouse-1, a T/C [15] of 17 and a Weight change [16] of -3.8 g mouse-1. For the same compound, the Weight change [17] was 2 g mouse-1, the Survival time [18] was 14 days and the Survivors [19] was 0. It also gave a Survivors [20] of 0, a Survival time [21] of 9 days and a Survival time [22] of 9 days. For the same compound, the Survivors [23] was 0, the ILS at 5 mg/kg/day [24] was 50% and the ILS at 9.2 mg/kg/day [25] was 89%. The ILS at 18.2 mg/kg/day [26] was 45%, the Survival time [27] was 10 days and the Survivors [28] was 1. It also gave an ILS at 25 mg/kg/day [29] of 19%.
